One data set has as its system HEK-293T. The data set is described as follows: Cytotoxicity against HEK293T cells after 48 hrs by MTT assay. Format: cell-based. The settings on record: Homo sapiens. On the technique in general: Tetrazolium dyes change colour on reduction, which living cells bring about.
Data set [1] in a line: Vacuolar accumulation ratio of the compound. It is filed as ADME. In a few lines: (§1)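 Calculated rather than measured. VAR: predicted trapping in acidic digestive vacuole from pH-dependent water/lipid distribution (log D). LAR: expected fraction concentrating in the vacuole's lipid component.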
Data set [2] in a line: Water-lipid distribution coefficient, log D of the compound at pH 7.4. It is filed as physicochemical.
Data set [3] relates to Plasmodium falciparum. The data set is described as follows: Antiplasmodial activity against chloroquine-resistant ring stage Plasmodium falciparum W2 infected in human RBC after 48 hrs by flow cytometric analysis. Format: functional, organism-based. Particulars: W2, 48 h. The essentials: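 Ring-stage W2 parasites at 1% in human erythrocytes, synchronized with 5% sorbitol. Incubated with compound 48 h at 37 °C in RPMI-1640 with 25 mM HEPES pH 7.4, 10% heat-inactivated human serum (or 0.5% Albumax/2% human serum) and hypoxanthine, under 3% O₂/5% CO₂/[…]. Cells fixed in 2% formaldehyde, stained in PBS with NH₄Cl, 0.1% Triton X-100 and 1 nM YOYO-1, then counted by flow cytometry.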
(In general: A flow cytometer gives signals particle by particle.)

Data set [4] in a line: Inhibition of hemozoin-like crystal formation up to 1 mM after 5 days. Format: functional. The essentials:
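Hemozoin-like crystal stock suspension sonicated 3 min and diluted in fresh broth medium. Compounds in wells at 0–1000 final concentration after 0.22 filtration. Incubated at 37 °C, 5% CO₂, 5 days, then scored for presence or absence of crystal growth. Triplicate.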

Data set [5] is described as follows: Water-lipid distribution coefficient, log D of the compound at pH 5.2. Format: physicochemical.
The nature of data set [6]: Lipid accumulation ratio of the compound. Format: physicochemical. The essentials:
as §1

In data set [7] the test system is Plasmodium falciparum. Kind of data set: Inhibition of Plasmodium falciparum falcipain-2 up to 50 uM.
The nature of data set [8]: Selectivity index, ratio of EC50 for HEK293T cells to IC50 for chloroquine-resistant ring stage Plasmodium falciparum W2. It is filed as functional, HEK-293T.
The nature of data set [9]: Inhibition of Plasmodium falciparum falcipain-2.
The subject of data set [10] is Plasmodium falciparum. The data set is described as follows: Antimalarial activity against chloroquine-resistant ring stage Plasmodium falciparum Dd2 infected in human erythrocytes after 48 hrs by SYBR Green I staining-based isobologram method in presence of chloroquine. Format: functional. In a few lines: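 Fixed-ratio isobologram: IC50s of each drug alone found first, then 2-fold dilution dose-response series at IC50 ratios 5:0, 4:1, 3:2, 2:3, 1:4, 0:5. Early ring-stage parasitized erythrocytes at 1% parasitaemia, 3% haematocrit, triplicate wells, 48 h at 37 °C. Growth read by SYBR Green I fluorescence, nonlinear regression. Interaction from sum of FICs (IC50 in combination/IC50 alone).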

Data set [11] can be described thus: Inhibition of hemozoin-like crystal formation after 5 days. The settings on record: 120 h. It is filed as functional. In a few lines:
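Hemozoin-like crystal stock suspension sonicated 3 min, diluted in fresh broth. Compounds 0.22-filtered, then added across a 0–1000 final range. Incubated 37 °C, 5% CO2 for 5 days, scored for presence or absence of crystal growth. Triplicate.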

In brackets after ≈: the same amount, converted by molar mass. Activity calls are given as the source filed them. Where only a bound is given, the exact number is not on record here.

In the data set on HEK-293T, `Nc1ccc(-c2ccc3c(c2)O/C(=C\c2ccccc2)C3=O)cn1` displayed an EC50 above 100 µM. The Ratio in [1] was 9.2; in data set [6] it was 150233. Further, the logD was found to be 5.18 in data set [2] and 4.21 in data set [5]. The IC50 with Plasmodium falciparum [3] is 3.03 µM. For the same compound, the inhibition entry (in data set [4]; with Plasmodium falciparum [7]) was “inactive” throughout. Further, the “Selectivity Index” value in data set [8] is on record as above 33.

In the case of `COc1cccc2c1O/C(=C\c1ccc(Cl)cc1Cl)C2=O`, in the data set with HEK-293T, the EC50 was above 100 µM. Also, the IC50 came to 18.6 µM in [9] and 4.8 µM with Plasmodium falciparum [3]. Further, in data set [8], the “Selectivity Index” value is above 21.

As for `O=C1/C(=C/c2ccccc2)Oc2c1ccc(O)c2CN1CCOCC1`, the EC50 in the data set with HEK-293T was above 100 µM. Moreover, the CI with Plasmodium falciparum [10] turned out to be 1.06. Moreover, the Ratio in data set [1] was found to be 17.2; in [6] it was 265. Moreover, the values for the logD in data set [2] and in data set [5] were 2.42 and 1.19, respectively. 3.34 µM corresponded to half-maximal inhibition with Plasmodium falciparum [3] (IC50). In addition, the inhibition entry in data set [4] was “inactive”. In addition, the “Selectivity Index” value in data set [8] is recorded as above 30.

With `CCN(CC)CCCC(C)Nc1ccnc2cc(Cl)ccc12` (stereo unspecified) [CHLOROQUINE], the MIC in [11] came to 125 µM (≈ 40 µg/mL).

`Nc1ccc(-c2ccc(/C=C3\Oc4ccccc4C3=O)cc2)cn1` showed an EC50 in the data set with HEK-293T above 100 µM. Further, the Ratio in data set [1] is recorded as 9.2; in data set [6], 4643. Further, the logD in data set [2] is 3.67; in data set [5], 2.7. Also, in the data set on Plasmodium falciparum [3], the IC50 was found to be 3.7 µM. The inhibition result (in data set [4]; in the data set with Plasmodium falciparum [7]) was “inactive” throughout. For the same compound, the “Selectivity Index” value in data set [8] is above 27.

Take `Nc1ccc(-c2cccc(/C=C3\Oc4ccccc4C3=O)c2)cn1`: the EC50 in the data set on HEK-293T is 79 µM. The Ratio in data set [1] is 9.2; in [6], 4643. For the same compound, the figures for the logD in data set [2] and in data set [5] were 3.67 and 2.7, respectively. Also, it took 2.56 µM to reach half-maximal inhibition in the data set with Plasmodium falciparum [3] (IC50). Moreover, the inhibition result (in data set [4]; in the data set with Plasmodium falciparum [7]) was “inactive” in each case. For the same compound, the “Selectivity Index” value in [8] is above 31.

Usually EC50 stands for the concentration at which the effect is half-maximal. High values mean a need for much substance, low ones an effect from little substance. For orientation: logD means the decadic logarithm of the distribution of all forms, ionised or not, between an organic phase and buffer at a given pH. The term IC50 denotes the concentration that inhibits the measured activity by half. Higher therefore signals weaker potency in that assay. The term MIC denotes the smallest concentration in the dilution series that meets the test's criterion for growth inhibition. A lower MIC goes with inhibition by little substance.

The record behind these values is ChEMBL document CHEMBL3259771, “Probing the aurone scaffold against Plasmodium falciparum: design, synthesis and antimalarial activity” (Eur J Med Chem, 2014).
